Measured values from ChEMBL document CHEMBL1152770, “Inhibitors of hepatitis C virus polymerase: synthesis and biological characterization of unsymmetrical dialkyl-hydroxynaphthalenoyl-benzothiadiazines” (J Med Chem, 2009).
pEC50, pIC50: −log10 of the molar value.

Assays:
[1] = Ratio of drug level in liver to plasma in rat at 5 mg/kg, po after 12 hrs; format: ADME, organism-based; design: dose 5 mg/kg, route oral
In short: (§1)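 Rats dosed orally at 5 mg/kg, four groups, sacrificed at 6 and 12 h. Plasma and liver homogenate extracted by acetonitrile protein precipitation with internal standard and quantified by LC-MS (negative-ion MRM). Liver/plasma ratio taken from the two concentrations.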

[2] = Plasma concentration in rat at 5 mg/kg, po after 12 hrs; format: ADME, organism-based; design: dose 5 mg/kg, route oral
In short: (§2)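 Vehicle DMSO:PEG400 (10:90, v/v). Dosing at 5 mg/kg in rat and monkey; dog 5 mg/kg or 2.5 mg/kg. Protein precipitation with acetonitrile, then LC-MS/MS in negative-ion MRM (m/z 516.2→437.0) against spiked standards with internal standard.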

[3] = Ratio of drug level in liver to plasma in rat at 5 mg/kg, po after 6 hrs; format: ADME, organism-based; design: dose 5 mg/kg, route oral; in short: as §1
[4] = Drug level in rat liver at 5 mg/kg, po after 6 hrs; format: ADME, organism-based; design: dose 5 mg/kg, route oral; conditions: read-out: Drug uptake; in short: as §1
[5] = Plasma concentration in rat at 5 mg/kg, po after 6 hrs; format: ADME, organism-based; design: dose 5 mg/kg, route oral; in short: as §2
[6] = Drug level in rat liver at 5 mg/kg, po after 12 hrs; format: ADME, organism-based; design: dose 5 mg/kg, route oral; conditions: read-out: Drug uptake; in short: as §1
[7] = AUC in dog at 2.5 mg/kg, po; format: ADME, organism-based, Canis lupus familiaris; design: dose 2.5 mg/kg, route oral; conditions: plasma; in short: as §2
[8] = Cmax in monkey at 5 mg/kg, po; format: ADME, organism-based, Macaca mulatta; design: dose 5 mg/kg, route oral; conditions: rhesus monkey, in vivo; in short: as §2
[9] = Cmax in rat at 5 mg/kg, po; format: ADME, organism-based; design: dose 5 mg/kg, route oral; conditions: in vivo; in short: as §2
[10] = AUC in monkey at 5 mg/kg, po; format: ADME, organism-based, Macaca mulatta; design: dose 5 mg/kg, route oral; conditions: rhesus monkey, plasma; in short: as §2
Hepatitis C virus [11] = experiment: Antiviral activity against HCV 1a containing chimeric genotype 1a-H77/1b-con1 subgenom in human Huh7 cells assessed as reduction in viral RNA after 4 days by RT-PCR; conditions: subtype 1a, Huh-7, 96 h
[12] = Aqueous solubility in 50 mM phosphate buffer at pH 7.4; format: physicochemical
In short: (§3)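 Equilibrium solubility in PEG 400, in 50 mM citrate buffer pH 4 or in 50 mM phosphate buffer pH 7.4. Buffers brought to ionic strength 0.155 M with NaCl. Vials rotated at 25 °C for 4 days, final pH measured, then supernatant assayed by reverse-phase HPLC at 262 nm against a linear standard curve.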

[13] = AUC in dog at 2.5 mg/kg, iv; format: ADME, organism-based, Canis lupus familiaris; design: dose 2.5 mg/kg, route intravenous; conditions: plasma; in short: as §2
[14] = Volume of distribution at steady state in dog at 2.5 mg/kg, iv; format: ADME, organism-based, Canis lupus familiaris; design: dose 2.5 mg/kg, route intravenous; conditions: in vivo, read-out: Vdss
In short: (§4)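 Single intravenous dose. Heparinized plasma sampled at 0.1, 0.25, 0.5, 1, 2, 4, 6, 9, 12 and 24 h, plus 3 and 15 h in dog. Drug was isolated by acetonitrile protein precipitation and quantified by LC-MS in negative-ion MRM mode (m/z 516.2→437.0) against an internal standard. Concentrations came from unweighted linear regression of spiked standards.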

[15] = Inhibition of HCV isolate H77 NS5B polymerase after 3 hrs by scintillation counting
[16] = AUC in rat at 5 mg/kg, po; format: ADME, organism-based; design: dose 5 mg/kg, route oral; conditions: plasma; in short: as §2
Hepatitis C virus [17] = experiment: Antiviral activity against HCV isolate Con1 assessed as reduction in viral RNA after 4 days by RT-PCR in presence of 40% human serum; conditions: isolate Con1, 96 h
[18] = Oral bioavailability in rat at 5 mg/kg; format: ADME, organism-based; conditions: in vivo; in short: as §2
[19] = Inhibition of HCV isolate BK NS5B polymerase after 3 hrs by scintillation counting
[20] = Plasma clearance in monkey at 5 mg/kg, iv; format: ADME, organism-based, Macaca mulatta; design: dose 5 mg/kg, route intravenous; conditions: rhesus monkey; in short: as §2
[21] = Elimination half life in dog at 2.5 mg/kg, iv; format: ADME, organism-based, Canis lupus familiaris; design: dose 2.5 mg/kg, route intravenous; conditions: in vivo, read-out: beta t1/2 (converted); in short: as §2
[22] = Metabolic stability in dog liver microsomes assessed as intrinsic clearance; format: ADME, Canis lupus familiaris, Microsome
[23] = Cmax in dog at 2.5 mg/kg, po; format: ADME, organism-based, Canis lupus familiaris; design: dose 2.5 mg/kg, route oral; conditions: in vivo; in short: as §2
[24] = Elimination half life in monkey at 5 mg/kg, iv; format: ADME, organism-based, Macaca mulatta; design: dose 5 mg/kg, route intravenous; conditions: rhesus monkey, in vivo, read-out: beta t1/2 (converted); in short: as §2
[25] = n-Octanol-phosphate buffer distribution coefficient, log D at pH 7.4; format: physicochemical
In short: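 Compound was dissolved in n-octanol and mixed with 50 mM phosphate buffer, isotonic with NaCl, pH 7.4. The mixture was tumbled at 25 °C, 25 rpm, for 2-3 days, then centrifuged to split the phases. Each phase was assayed by reverse-phase HPLC (UV 262 nm) against a linear standard curve. D is the octanol/buffer concentration ratio.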

Hepatitis C virus [26] = experiment: Ratio of EC50 for HCV isolate Con1 in presence of 40% human serum to EC50 for HCV isolate Con1; format: functional, Hepacivirus hominis
In short: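 Genotype 1b-con1 subgenomic replicon in Huh-7 cells. Four-day incubation with inhibitor in medium with 5% FBS, with or without 40% human serum. EC50 from the fall in HCV RNA copy number by real-time PCR. Ratio is EC50 with serum over EC50 without.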

[27] = Solubility in polyethylene glycol 400 at 25 deg C; format: physicochemical; in short: as §3
[28] = AUC in rat at 5 mg/kg, iv; format: ADME, organism-based; design: dose 5 mg/kg, route intravenous; conditions: plasma; in short: as §2
[29] = Metabolic stability in monkey hepatocytes assessed as intrinsic clearance; format: ADME, cell-based, Macaca mulatta, Liver, Hepatocyte; conditions: rhesus monkey
[30] = Volume of distribution at steady state in monkey at 5 mg/kg, iv; format: ADME, organism-based, Macaca mulatta; design: dose 5 mg/kg, route intravenous; conditions: rhesus monkey, in vivo, read-out: Vdss; in short: as §4
[31] = Metabolic stability in rat liver microsomes assessed as intrinsic clearance; format: ADME, Microsome
Hepatitis C virus [32] = experiment: Antiviral activity against HCV isolate Con1 in human Huh7 cells assessed as reduction in viral RNA after 4 days by RT-PCR; conditions: isolate Con1, Huh-7, 96 h
[33] = Metabolic stability in dog hepatocytes assessed as intrinsic clearance; format: ADME, cell-based, Canis lupus familiaris, Liver, Hepatocyte
[34] = Elimination half life in rat at 5 mg/kg, iv; format: ADME, organism-based; design: dose 5 mg/kg, route intravenous; conditions: in vivo, read-out: beta t1/2 (converted); in short: as §2
[35] = Terminal phase volume of distribution in dog at 2.5 mg/kg, iv; format: ADME, organism-based, Canis lupus familiaris; design: dose 2.5 mg/kg, route intravenous; conditions: in vivo, read-out: Vbeta; in short: as §2
[36] = Tmax in rat at 5 mg/kg, po; format: ADME, organism-based; design: dose 5 mg/kg, route oral; conditions: in vivo
In short: (§5)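 Single oral gavage-type dose in DMSO:PEG400 (10:90, v/v). Heparinized plasma collected at 0.25, 0.5, 1, 2, 4, 6, 9, 12 and 24 h, with extra 3 and 15 h points in dog. Acetonitrile protein precipitation was followed by LC-MS in negative-ion MRM mode with an internal standard. Tmax was read from the plasma profile.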

[37] = Volume of distribution at steady state in rat at 5 mg/kg, iv; format: ADME, organism-based; design: dose 5 mg/kg, route intravenous; conditions: in vivo, read-out: Vdss; in short: as §4
[38] = Tmax in monkey at 5 mg/kg, po; format: ADME, organism-based, Macaca mulatta; design: dose 5 mg/kg, route oral; conditions: rhesus monkey, in vivo; in short: as §5
[39] = AUC in monkey at 5 mg/kg, iv; format: ADME, organism-based, Macaca mulatta; design: dose 5 mg/kg, route intravenous; conditions: rhesus monkey, plasma; in short: as §2
[40] = Elimination half life in monkey at 5 mg/kg, po; format: ADME, organism-based, Macaca mulatta; design: dose 5 mg/kg, route oral; conditions: rhesus monkey, in vivo, read-out: beta t1/2 (converted); in short: as §2
[41] = Plasma clearance in rat at 5 mg/kg, iv; format: ADME, organism-based; design: dose 5 mg/kg, route intravenous; in short: as §2
[42] = Oral bioavailability in monkey at 5 mg/kg; format: ADME, organism-based, Macaca mulatta; conditions: rhesus monkey, in vivo; in short: as §2
[43] = Elimination half life in dog at 2.5 mg/kg, po; format: ADME, organism-based, Canis lupus familiaris; design: dose 2.5 mg/kg, route oral; conditions: in vivo, read-out: beta t1/2 (converted); in short: as §2
[44] = Terminal phase volume of distribution in monkey at 5 mg/kg, iv; format: ADME, organism-based, Macaca mulatta; design: dose 5 mg/kg, route intravenous; conditions: rhesus monkey, in vivo, read-out: Vbeta; in short: as §4
[45] = Aqueous solubility in 50 mM citrate buffer at pH 4; format: physicochemical; in short: as §3
[46] = Metabolic stability in monkey liver microsomes assessed as intrinsic clearance; format: ADME, Macaca mulatta, Microsome; conditions: rhesus monkey
[47] = Cytotoxicity against human HuH7 cells by MTT assay; format: cell-based, Huh-7; conditions: read-out: TD50 (the source's name)
In short: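 Cytotoxicity in Huh-7 replicon cultures measured by MTT colorimetric assay after the four-day incubation.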

[48] = Plasma clearance in dog at 2.5 mg/kg, iv; format: ADME, organism-based, Canis lupus familiaris; design: dose 2.5 mg/kg, route intravenous; in short: as §2
[49] = Terminal phase volume of distribution in rat at 5 mg/kg, iv; format: ADME, organism-based; design: dose 5 mg/kg, route intravenous; conditions: in vivo, read-out: Vbeta; in short: as §4
[50] = Metabolic stability in human liver microsomes assessed as intrinsic clearance; format: ADME, Microsome
[51] = Tmax in dog at 2.5 mg/kg, po; format: ADME, organism-based, Canis lupus familiaris; design: dose 2.5 mg/kg, route oral; conditions: in vivo; in short: as §5
[52] = Oral bioavailability in dog at 2.5 mg/kg; format: ADME, organism-based, Canis lupus familiaris; conditions: in vivo; in short: as §2
Hepatocyte [53] = experiment: Metabolic stability in human hepatocytes assessed as intrinsic clearance; format: ADME, cell-based, Liver
Hepatocyte [54] = experiment: Metabolic stability in rat hepatocytes assessed as intrinsic clearance; format: ADME, cell-based, Liver

CC(C)CC[C@@]1(C)C(=O)C(C2=NS(=O)(=O)c3cc(NS(C)(=O)=O)ccc3N2)=C(O)c2ccccc21
Kp at 12 h [1]: 20
concentration at 12 h [2]: 135 nM
Kp at 6 h [3]: 17
concentration at 6 h [4]: 3800 ng/g
concentration at 6 h [5]: 445 nM
concentration at 12 h [6]: 1430 ng/g

CC(C)(C)CC[C@@]1(C)C(=O)C(C2=NS(=O)(=O)c3cc(NS(C)(=O)=O)ccc3N2)=C([O-])c2ccccc21.[Na+]
AUC [7]: 121000 ng·h/mL
Cmax [8]: 480 ng/mL
Cmax [9]: 890 ng/mL
AUC [10]: 1900 ng·h/mL
pEC50 (Hepatitis C virus [11]): 8.40
solubility [12]: 110 µg/mL
AUC [13]: 116000 ng·h/mL
Vd [14]: 0.38 L/kg
pIC50 [15]: 9.15
AUC [16]: 11500 ng·h/mL
pEC50 (Hepatitis C virus [17]): 7.55
bioavailability [18]: 77.3%
pIC50 [19]: 9.22
clearance [20]: 9.33 mL/min/kg
half-life [21]: 12.3 h
microsomal CLint [22]: 2.4 µL/min/mg
Cmax [23]: 5700 ng/mL
half-life [24]: 2.1 h
logD [25]: 2.26
Ratio EC50 (Hepatitis C virus [26]): 17
solubility [27]: 150000 µg/mL
concentration at 6 h [4]: 21800 ng/g
AUC [28]: 14900 ng·h/mL
CL [29]: 3.5 µL/min/mg
Vd [30]: 0.77 L/kg
microsomal CLint [31]: 8.7 µL/min/mg
pEC50 (Hepatitis C virus [32]): 8.70
CL [33]: 0.5 µL/min/mg
half-life [34]: 4.5 h
Vd [35]: 0.46 L/kg
Tmax [36]: 9 h
Vd [37]: 2.22 L/kg
Tmax [38]: 2.7 h
AUC [39]: 10200 ng·h/mL
half-life [40]: 2 h
clearance [41]: 5.67 mL/min/kg
bioavailability [42]: 19%
half-life [43]: 14.8 h
concentration at 12 h [6]: 4190 ng/g
Vd [44]: 1.77 L/kg
solubility [45]: < 0.2 µg/mL
microsomal CLint [46]: 14.4 µL/min/mg
CC50 [47]: 21700 nM
clearance [48]: 0.333 mL/min/kg
Vd [49]: 2.39 L/kg
microsomal CLint [50]: 23.6 µL/min/mg
Tmax [51]: 2.2 h
bioavailability [52]: 100%
CL (Hepatocyte [53]): 2.7 µL/min/mg
CL (Hepatocyte [54]): 1.6 µL/min/mg
